Measured values published in ChEMBL document CHEMBL3739273, “Synthesis, biological activity evaluation and molecular docking studies of novel coumarin substituted thiazolyl-3-aryl-pyrazole-4-carbaldehydes” (Bioorg Med Chem Lett, 2015).
pIC50, pKi: −log10 of the molar value. Converted amounts (≈) assume the structure as drawn. The source made the active and inactive calls. The calls are words filed in the database; no cut-off is given here.

Assays:
Escherichia coli [1] = assay: Antibacterial activity against Escherichia coli ATCC 8739 assessed as growth inhibition at 100 ug/ml after 24 hrs by agar well diffusion method; type: functional
Procedure, shortened: (§1)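 Agar well diffusion. Compounds were tested at 10, 20, 100, 200 and 300 µg/mL, and the zone of inhibition was measured in mm. Gentamycin sulfate was the reference drug.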

Escherichia coli [2] = assay: Bactericidal activity against Escherichia coli ATCC 8739 after 24 hrs; type: functional; details: ATCC 8739, 24 h, read-out: MBC99.9
Procedure, shortened: (§2)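 MBC determined by a standard MBC protocol alongside the MIC, with values in µg/mL. Gentamycin sulfate and ampicillin were the references.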

Cytochrome P450 2A6 = molecular target: T1, Cytochrome P450 2A6 (Homo sapiens, UniProt P11509); assay: Inhibition of human microsomal CYP2A6; type: ADME
T1 sequence (P11509 whole entry): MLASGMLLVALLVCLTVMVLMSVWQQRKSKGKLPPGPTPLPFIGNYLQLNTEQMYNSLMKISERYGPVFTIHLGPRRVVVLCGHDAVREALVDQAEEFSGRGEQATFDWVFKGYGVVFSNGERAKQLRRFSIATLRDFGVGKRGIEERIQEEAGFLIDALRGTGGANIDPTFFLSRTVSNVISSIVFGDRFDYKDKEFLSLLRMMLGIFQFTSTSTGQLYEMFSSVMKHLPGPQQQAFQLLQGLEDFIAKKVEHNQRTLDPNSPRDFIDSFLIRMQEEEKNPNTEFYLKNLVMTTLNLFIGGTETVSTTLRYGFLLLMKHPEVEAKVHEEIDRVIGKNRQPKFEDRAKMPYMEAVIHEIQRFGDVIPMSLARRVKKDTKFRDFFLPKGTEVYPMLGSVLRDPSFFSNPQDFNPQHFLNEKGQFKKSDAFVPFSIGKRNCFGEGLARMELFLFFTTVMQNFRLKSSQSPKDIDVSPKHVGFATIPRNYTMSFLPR

Bacillus spizizenii [3] = assay: Antibacterial activity against Bacillus subtilis ATCC 6633 assessed as growth inhibition at 100 ug/ml after 24 hrs by agar well diffusion method; type: functional, organism-based; procedure, shortened: as §1
Staphylococcus aureus [4] = assay: Antibacterial activity against methicillin-resistant Staphylococcus aureus NCTC 13616 assessed as growth inhibition at 100 ug/ml after 24 hrs by agar well diffusion method; type: functional, organism-based
Procedure, shortened: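 Agar well diffusion assay with compounds applied to wells at several concentrations, including the 100 level reported here. The zone of inhibition was measured in mm. Gentamycin sulfate was the standard drug.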

Escherichia coli [5] = assay: Antibacterial activity against Escherichia coli ATCC 8739 after 24 hrs by microtiter plate method; type: functional; details: ATCC 8739, 24 h
Procedure, shortened: (§3)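 Test concentrations reported in µg/mL. Gentamycin sulfate and ampicillin were the reference drugs.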

HeLa [6] = assay: Anticancer activity against human HeLa cells assessed as cell viability at 10 uM after 48 hrs by MTT assay; type: functional, cell-based
[7] = Anticancer activity against human DU145 cells assessed as cell viability after 48 hrs by MTT assay; type: functional, cell-based; details: DU-145, 48 h
Procedure, shortened: (§4)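 MTT cytotoxicity assay in human DU-145 prostate, MCF-7 breast and HeLa cervical cancer cell lines. Doxorubicin was the reference drug.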

Proteus vulgaris [8] = assay: Bactericidal activity against Proteus vulgaris ATCC 13315 after 24 hrs; type: functional; details: ATCC 13315, 24 h, read-out: MBC99.9; procedure, shortened: as §2
Proteus vulgaris [9] = assay: Antibacterial activity against Proteus vulgaris ATCC 13315 after 24 hrs by microtiter plate method; type: functional; details: ATCC 13315, 24 h; procedure, shortened: as §3
Klebsiella pneumoniae [10] = assay: Antibacterial activity against Klebsiella pneumoniae ATCC 43816 after 24 hrs by microtiter plate method; type: functional; details: ATCC 43816, 24 h; procedure, shortened: as §3
Bacillus cereus [11] = assay: Antibacterial activity against Bacillus cereus ATCC 14579 assessed as growth inhibition at 100 ug/ml after 24 hrs by agar well diffusion method; type: functional; procedure, shortened: as §1
Staphylococcus aureus [12] = assay: Bactericidal activity against methicillin-resistant Staphylococcus aureus NCTC 13616 after 24 hrs; type: functional; details: NCTC 13616, 24 h, read-out: MBC99.9
Procedure, shortened: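 MBC determined by a standard MBC protocol run alongside the MIC determination. Gentamycin sulfate and ampicillin served as reference drugs.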

Bacillus spizizenii [13] = assay: Antibacterial activity against Bacillus subtilis ATCC 6633 after 24 hrs by microtiter plate method; type: functional; details: ATCC 6633, 24 h; procedure, shortened: as §3
Proteus vulgaris [14] = assay: Antibacterial activity against Proteus vulgaris ATCC 13315 assessed as growth inhibition at 100 ug/ml after 24 hrs by agar well diffusion method; type: functional; procedure, shortened: as §1
MCF7 = assay: Anticancer activity against human MCF7 cells assessed as cell viability after 48 hrs by MTT assay; type: functional, cell-based; details: MCF7, 48 h; procedure, shortened: as §4
Staphylococcus aureus [15] = assay: Antibacterial activity against methicillin-resistant Staphylococcus aureus NCTC 13616 after 24 hrs by microtiter plate method; type: functional; details: NCTC 13616, 24 h
Bacillus spizizenii [16] = assay: Bactericidal activity against Bacillus subtilis ATCC 6633 after 24 hrs; type: functional; details: ATCC 6633, 24 h, read-out: MBC99.9; procedure, shortened: as §2
Klebsiella pneumoniae [17] = assay: Antibacterial activity against Klebsiella pneumoniae ATCC 43816 assessed as growth inhibition at 100 ug/ml after 24 hrs by agar well diffusion method; type: functional; procedure, shortened: as §1
HeLa [18] = assay: Anticancer activity against human HeLa cells assessed as cell viability after 48 hrs by MTT assay; type: functional, cell-based; procedure, shortened: as §4
Bacillus cereus [19] = assay: Antibacterial activity against Bacillus cereus ATCC 14579 after 24 hrs by microtiter plate method; type: functional; details: ATCC 14579, 24 h; procedure, shortened: as §3
Klebsiella pneumoniae [20] = assay: Bactericidal activity against Klebsiella pneumoniae ATCC 43816 after 24 hrs; type: functional; details: ATCC 43816, 24 h, read-out: MBC99.9; procedure, shortened: as §2
Bacillus cereus [21] = assay: Bactericidal activity against Bacillus cereus ATCC 14579 after 24 hrs; type: functional; details: ATCC 14579, 24 h, read-out: MBC99.9; procedure, shortened: as §2
[22] = n-Octanol-phosphate buffer partition coefficient, log P of the compound at pH 7.4 after 30 mins by shake flask method; type: physicochemical
Procedure, shortened: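 Shake-flask partition between n-octanol and 50 mM phosphate buffer, pH 7.4. P calculated and expressed as logP.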

Row | Compound | MBC (Escherichia coli [2]) | pKi (Cytochrome P450 2A6) | growth inhibition (GI) (Bacillus spizizenii [3]) | growth inhibition (GI) (Staphylococcus aureus [4]) | MIC (Escherichia coli [5]) | pIC50 [7] | MBC (Proteus vulgaris [8]) | MIC (Proteus vulgaris [9]) | MIC (Klebsiella pneumoniae [10]) | growth inhibition (GI) (Bacillus cereus [11]) | MBC (Staphylococcus aureus [12]) | MIC (Bacillus spizizenii [13]) | pIC50 (MCF7) | MIC (Staphylococcus aureus [15]) | MBC (Bacillus spizizenii [16]) | pIC50 (HeLa [18]) | MIC (Bacillus cereus [19]) | MBC (Klebsiella pneumoniae [20]) | MBC (Bacillus cereus [21]) | logD at 0.5 h [22] | also measured
1 | O=Cc1cn(-c2nc(-c3cc4cc(Cl)ccc4oc3=O)cs2)nc1-c1ccc(Cl)cc1 | 250 µg/mL (≈ 534 µM) | 7.78 | Active | Active | 126 µg/mL (≈ 270 µM) | 4.83 | 260 µg/mL (≈ 555 µM) | 131 µg/mL (≈ 279 µM) | 117 µg/mL (≈ 251 µM) | Active | 265 µg/mL (≈ 566 µM) | 112 µg/mL (≈ 240 µM) | 4.73 | 134 µg/mL (≈ 286 µM) | 165 µg/mL (≈ 352 µM) | 5.02 | 111 µg/mL (≈ 237 µM) | 240 µg/mL (≈ 512 µM) | 165 µg/mL (≈ 352 µM) | 3.06 | growth inhibition (GI) (Escherichia coli [1]): Active; growth inhibition (GI) (HeLa [6]): Active; growth inhibition (GI) (Proteus vulgaris [14]): Active; growth inhibition (GI) (Klebsiella pneumoniae [17]): Active
2 | O=Cc1cn(-c2nc(-c3cc4cc(Br)ccc4oc3=O)cs2)nc1-c1ccc(Cl)cc1 | 230 µg/mL (≈ 449 µM) | 7.88 | Active | Active | 118 µg/mL (≈ 229 µM) | 4.65 | 250 µg/mL (≈ 488 µM) | 128 µg/mL (≈ 249 µM) | 115 µg/mL (≈ 224 µM) | Active | 185 µg/mL (≈ 361 µM) | 120 µg/mL (≈ 233 µM) | 4.07 | 123 µg/mL (≈ 240 µM) | 175 µg/mL (≈ 341 µM) | 5.02 | 115 µg/mL (≈ 224 µM) | 172 µg/mL (≈ 335 µM) | 170 µg/mL (≈ 332 µM) | 3.07 | growth inhibition (GI) (Escherichia coli [1]): Active; growth inhibition (GI) (HeLa [6]): Active; growth inhibition (GI) (Proteus vulgaris [14]): Active; growth inhibition (GI) (Klebsiella pneumoniae [17]): Active
3 | O=Cc1cn(-c2nc(-c3cc4cc(Br)cc(Br)c4oc3=O)cs2)nc1-c1ccccc1 | 170 µg/mL (≈ 305 µM) | 8.47 | Active | Active | 116 µg/mL (≈ 207 µM) | 4.55 | 240 µg/mL (≈ 431 µM) | 120 µg/mL (≈ 215 µM) | 119 µg/mL (≈ 214 µM) | Active | 175 µg/mL (≈ 314 µM) | 118 µg/mL (≈ 212 µM) | 4.65 | 117 µg/mL (≈ 210 µM) | 240 µg/mL (≈ 431 µM) | 4.86 | 119 µg/mL (≈ 214 µM) | 240 µg/mL (≈ 431 µM) | 240 µg/mL (≈ 431 µM) | 3.11 | growth inhibition (GI) (Escherichia coli [1]): Active; growth inhibition (GI) (Proteus vulgaris [14]): Active; growth inhibition (GI) (Klebsiella pneumoniae [17]): Active
4 | O=Cc1cn(-c2nc(-c3cc4c(ccc5ccccc54)oc3=O)cs2)nc1-c1ccccc1 | 260 µg/mL (≈ 578 µM) | 10.24 |  |  | 133 µg/mL (≈ 295 µM) | 4.92 | 300 µg/mL (≈ 667 µM) | 150 µg/mL (≈ 334 µM) | 150 µg/mL (≈ 334 µM) |  | 270 µg/mL (≈ 601 µM) | 123 µg/mL (≈ 273 µM) | 4.40 | 135 µg/mL (≈ 300 µM) | 240 µg/mL (≈ 534 µM) | 4.88 | 139 µg/mL (≈ 309 µM) | 225 µg/mL (≈ 501 µM) | 275 µg/mL (≈ 612 µM) | 3.54 | 
5 | O=Cc1cn(-c2nc(-c3cc4cc(Br)ccc4oc3=O)cs2)nc1-c1ccccc1 | 240 µg/mL (≈ 502 µM) | 8.22 | Active | Active | 118 µg/mL (≈ 247 µM) | 4.46 | 250 µg/mL (≈ 523 µM) | 124 µg/mL (≈ 259 µM) | 117 µg/mL (≈ 244 µM) | Active | 175 µg/mL (≈ 366 µM) | 125 µg/mL (≈ 261 µM) | 4.74 | 116 µg/mL (≈ 243 µM) | 250 µg/mL (≈ 523 µM) | 4.96 | 129 µg/mL (≈ 270 µM) | 175 µg/mL (≈ 366 µM) | 260 µg/mL (≈ 544 µM) | 3.3 | growth inhibition (GI) (Escherichia coli [1]): Active; growth inhibition (GI) (Proteus vulgaris [14]): Active; growth inhibition (GI) (Klebsiella pneumoniae [17]): Active
6 | O=Cc1cn(-c2nc(-c3cc4cc(Cl)cc(Cl)c4oc3=O)cs2)nc1-c1ccc(Cl)cc1 | 220 µg/mL (≈ 438 µM) | 8.57 | Active | Active | 111 µg/mL (≈ 221 µM) | 4.51 | 225 µg/mL (≈ 448 µM) | 113 µg/mL (≈ 225 µM) | 105 µg/mL (≈ 209 µM) | Active | 225 µg/mL (≈ 448 µM) | 111 µg/mL (≈ 220 µM) | 4.66 | 112 µg/mL (≈ 224 µM) | 165 µg/mL (≈ 328 µM) | 4.99 | 112 µg/mL (≈ 223 µM) | 155 µg/mL (≈ 308 µM) | 220 µg/mL (≈ 438 µM) | 3 | 
